The sample as a whole holds a higher share of hits than the screen did.
L major viab – inhibitors of Leishmania major promastigote growth | Leishmania major promastigotes, resazurin fluorescence viability | inhibition, % at 10 µM | hit rate 9% among 200,000 | AID 1063; in the data active means inhibition above about 50%;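 further: promastigotes grown with compound for 44 hours at 28 °C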
PolyA inh – inhibitors of polyadenylation in S. cerevisiae; S. cerevisiae SKY197-pL101 polyadenylation reporter, beta-gal luminescence; efflux-impaired pdr1/pdr3 knockout yeast; score 100 = 6 SD above DMSO; activity score, % at 12 µM; hit rate 0.02% among 300,000; AID 1875;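 active means lowest replicate activity score at least 50, where 100 means six control SD above control mean; inconclusive means lowest score under 50 but half or more replicates reach 50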;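 further: yeast exposed to compound for 9 h at 30 °C; higher score means more reporter readthrough which indicates perturbed polyadenylation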
T cruzi repl – blocks replication of Trypanosoma cruzi; T. cruzi beta-gal in NIH3T3, luminescence, 90 h; inhibition, % (no concentration beside the values); hit rate 1.4% among 300,000; AID 1885;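 active means mean inhibition across valid replicates above about 55%, limit read from the data; inconclusive means mean below that limit but half or more replicates reach it; inactive means mean below it, under half of replicates reach it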;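 further: signal also drops with host cell toxicity which is not excluded here; 0% = plate median of DMSO wells and 100% = zero luminescence signal; higher percent means less beta-gal luminescence so fewer parasites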
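assay system = mouse NIH/3T3 fibroblasts infected with β-gal-expressing T. cruzi Tulahuen C4 | input = 5,000 NIH/3T3 host cells per well | buffer or medium = DMEM plus 2% FBS | timing = 3 h host attachment, then at least 90 h co-culture | measured by = GalScreen luminescence, 60 min | evaluation = luminescence reflecting intracellular parasite burden, expressed as percent inhibition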
Calb FLC – C. albicans growth modulation with fluconazole; hit rate 0.57% among 300,000; C. albicans CaCi-2 + fluconazole, Alamar Blue growth, 48 h; growth inhibition, % (test concentration not listed); AID 1979;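 active means growth inhibition above about 58% in most replicates, limit read from the data, passing the limit was not always enough; inconclusive means exactly half the replicates above a set limit; inactive means most replicates below a set limit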;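 further: all wells also contain fluconazole at 8 µg/ml as a sub-toxic cotreatment; 0% = median of DMSO wells and 100% = median of geldanamycin control wells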
NALP1 yeast inh – blocks the NALP1 inflammasome reconstituted in yeast | S. cerevisiae NALP1/ASC/caspase-1 growth, X-gal OD620, 72 h | inhibition, % at 10 µM | AID 2071 | hit rate 0.61% among 280,000; in the data active means inhibition mostly above about 24%, no sharp cut-off; inactive means mostly below about 32%
NALP3 yeast inh – inhibitors of NALP3 inflammasome in yeast. Yeast reconstituted NLRP3/ASC/caspase-1, beta-gal luminescence, 24 h. inhibition, % at 10 µM. hit rate 0.39% among 330,000;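 active means inhibition of 50% or more; inactive means inhibition below 50%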;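 further: plate controls were induced DMSO wells for no effect and uninduced yeast grown without galactose for full effect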
* = called active by the depositor; ? = inconclusive; / = no result given.

SMILES	L major viab	PolyA inh	T cruzi repl	Calb FLC	NALP1 yeast inh	NALP3 yeast inh
N=c1c(C(=O)NCc2ccc(F)cc2)cc2c(=O)n3ccccc3nc2n1CCCN1CCOCC1	60*	/	/	/	33	16
COc1ccccc1NS(=O)(=O)c1ccc(N/N=C/c2c(C)nn(-c3ccccc3)c2N2CCCC2)c([N+](=O)[O-])c1	100*	19	66*	8	30	21
Cc1cc(N2CCN(C)CC2)ccc1NC(=O)c1ccc(-c2ccc(Cl)cc2)o1	/	-11	59*	17	/	-7
CCOc1ccccc1CN1CCCC(CNS(=O)(=O)c2ccc(OC)cc2)C1 (stereo not given)	/	8	2	21	-13	3
Cc1ccc(C2C(C#N)=C(N)Oc3cc(C)oc(=O)c32)o1 (stereo not given)	100*	-26	6	-4	-24	18
CCOC(=O)CCNCc1ccc(OC)c(OC)c1	/	-1	-3	7	28	9
Cn1cc(CN2CCCCC2CO)c(-c2ccc(Oc3ccccc3)cc2)n1 (stereo not given)	63*	/	31	-13	-1	7
O=C(N/N=C\c1cc(Cl)ccc1O)c1ccc(S(=O)(=O)N2CCCCC2)cc1	98*	-3	51	92*	23	13
COC(=O)CN1C(=S)N(c2ccc(OC)cc2)C(=O)/C1=C/c1cccs1	69*	-13	-1	-30	12	3
CCn1c(SCC(=O)c2c(N)n(C3CC3)c(=O)[nH]c2=O)nnc1-c1ccoc1C	/	/	/	/	/	18
CCOc1ccccc1CN1CCN(Cc2[nH]c3ccccc3c2C)CC1CCO (stereo not given)	31	15	66*	-18	7	20
NC(=O)N/N=C/c1cn(-c2ccccc2)nc1-c1ccccc1	3	9	2	9	21	9
COc1cc(NC(=S)NCCCN2CCOCC2)c(OC)cc1Cl	8	0	-3	4	-8	-3
Cc1ccc(S(=O)(=O)Nc2ccc3c(c2)nc2n3CCN(Cc3ccccc3)C2)cc1	99*	-9	?	-14	-1	-3
CN(c1ccccc1)S(=O)(=O)c1ccc(NC(=S)NC(=O)C2CC2)cc1	75*	-20	7	1	23	-4
COCCn1c(SCc2ccc(F)cc2)nc2c1c(=O)[nH]c(=O)n2C	/	18	3	-6	6	23
O=C(c1ccc(Cl)cc1)N1CCN(c2ccc([N+](=O)[O-])c(NCc3cccnc3)c2)CC1	85*	-15	24	-1	/	16
COc1ccc(NC(=O)c2ccc3c(c2)N(C)CCS3)cc1	/	-13	17	-16	16	31
COc1ccc(/C=C/c2c([N+](=O)[O-])c(=O)n(C)c(=O)n2C)cc1OC	-6	7	-5	-1	-18	4
Cc1cc(Nc2ccccc2)n(-c2ccccc2)n1	7	2	8	-2	10	6
O=C1NC(=Nc2ccccc2)S/C1=C\c1cccn1-c1ccccc1	15	-3	18	0	39*	-7
CCCOc1ccccc1C1CC(=O)Nc2cc3c(cc21)OCCO3 (stereo not given)	98*	17	-5	-1	-69	-7
Cc1cc(N/N=C/c2ccc(F)cc2)nc(NCc2ccccc2)n1	/	-12	32	21	0	10
COCCCN(C(=O)CSCc1c(C)noc1C)c1c(N)n(Cc2ccccc2)c(=O)[nH]c1=O	/	14	-21	-5	/	18
CCN(C(C)=O)c1ccc(Oc2nc(OC)cc(OC)n2)cc1	-8	4	7	4	15	-12
SMILES	L major viab	PolyA inh	T cruzi repl	Calb FLC	NALP1 yeast inh	NALP3 yeast inh
CC(=O)Nc1ccc(S(=O)(=O)N(Cc2cccnc2)Cc2cc3ccccc3[nH]c2=O)cc1	/	2	5	4	6	-6
O=C(Nc1cc(S(=O)(=O)Nc2ccc(Cl)cc2)ccc1O)c1ccc(S(=O)(=O)N2CCCCCC2)cc1	4	-1	4	15	-19	-1
CC(C)(C)CC(=O)NCCc1csc(-c2ccccc2)n1	/	-6	61*	-4	/	12
COc1cc(CCN2C(=O)c3cccc4cccc(c34)C2=O)c(S(=O)(=O)N2CCCCCC2)cc1OC	41	2	58*	6	14	16
C/C(=N/Nc1ccccc1[N+](=O)[O-])c1ccc([N+](=O)[O-])cc1	/	7	1	3	-6	3
C=C(C)CNC(=S)N1CCNC(=O)C1CC(=O)OC (stereo not given)	78*	26	6	0	28	-6
CC(C)c1ccc(NC(=O)COc2ccccn2)cc1	1	23	56*	-3	8	7
O=C(Nc1ccc(S(=O)(=O)N2CCOCC2)cc1)c1ccc([N+](=O)[O-])s1	/	7	72*	/	/	18
CS(=O)(=O)N(CC(=O)N1CCN(c2ccccc2)CC1)c1ccc(Cl)c(C(F)(F)F)c1	89*	-9	2	-4	-11	7
CCOc1ccccc1Nc1ccnc2cc(Cl)ccc12	53*	-7	17	25	11	3
COc1ccc(CN2CCN(CCCc3ccccc3)CC2)c(OC)c1	91*	-16	41	0	18	14
O=C(CCl)N(C/C=C/c1ccccc1)c1ccc2c(c1)OCCO2	76*	-18	93*	-24	3	13
COc1ccc(C2c3cc(OC)c(OC)cc3CCN2C(=O)c2ccccc2Br)cc1OC (stereo not given)	/	0	6	11	5	12
COc1ccc(NC(=O)CSc2nc3sc(C)cc3c(=O)n2C)c(OC)c1	/	-1	-19	14	3	25
O=C(CN1CCN(c2ccccc2F)CC1)Nc1ccc2c(c1)CCC2	64*	1	8	34	31	32
COc1cc(/C=N/N2CCN(Cc3ccccc3)CC2)cc(OC)c1OC(C)=O	/	2	-10	5	/	5
CSc1nc2c(c(=O)n1-c1ccc(F)cc1)SCC2	6	-6	-2	9	-3	3
Cc1cccc(C(=O)OC2CCN(C)CC2)c1	43	3	53	-4	1	10
O=C(Nc1ccc2oc(-c3ccccc3F)nc2c1)c1ccc2c(c1)OCCO2	66*	-10	26	11	18	20
Cc1onc(-c2c(F)cccc2Cl)c1C(=O)OCn1nnc2ccccc2c1=O	99*	/	/	/	6	14
O=C(NCCC1=CCCCC1)c1ccc2c(c1)N(Cc1ccccc1)C(=O)CS2	33	-11	56*	-19	38*	11

Bioassay records deposited in PubChem by several laboratories.
